Measured values published in article PMC10949176 (Clinical and Translational Science, 2024).
Several values for one entry are separate records, joined by “and”; a condition that tells them apart may be missing. Identical values can stand only once. Entries after “also recorded” stand apart in the source; their conditions may differ. Values belong to the molecule of their own block, whether it stands above or below them.

What was measured:
[1] = system: recombinant SULT1E1; assay: Recombinant SULT inhibition by ABT, SULT1E1; type: biochemical; conditions: 1 mM ABT, raloxifene probe substrate, data not shown
[2] = target: UGT1A9 (Homo sapiens, UniProt O60656); assay: UGT inhibition in suspension human hepatocytes; type: cell-based; conditions: read-out: Ki,u HHEPs; UGT1A9, Propofol 10 μM, unbound
UGT1A9, sequence (O60656 26-530): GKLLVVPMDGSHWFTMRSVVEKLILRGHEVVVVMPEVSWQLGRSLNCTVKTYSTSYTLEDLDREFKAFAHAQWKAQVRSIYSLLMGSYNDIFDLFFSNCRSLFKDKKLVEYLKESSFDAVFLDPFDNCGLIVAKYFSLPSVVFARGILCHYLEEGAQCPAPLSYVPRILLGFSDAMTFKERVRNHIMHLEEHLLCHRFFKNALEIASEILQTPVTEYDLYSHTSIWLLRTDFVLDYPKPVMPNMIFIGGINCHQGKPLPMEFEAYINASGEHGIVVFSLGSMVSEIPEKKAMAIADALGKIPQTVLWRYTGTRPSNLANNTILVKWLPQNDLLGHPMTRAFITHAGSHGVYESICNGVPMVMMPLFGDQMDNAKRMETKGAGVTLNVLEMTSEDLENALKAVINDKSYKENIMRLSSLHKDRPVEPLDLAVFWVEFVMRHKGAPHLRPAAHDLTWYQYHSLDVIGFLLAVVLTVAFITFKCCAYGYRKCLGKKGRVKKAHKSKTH

[3] = system: recombinant SULT1C4; assay: Recombinant SULT inhibition by ABT, SULT1C4; type: biochemical; conditions: 1 mM ABT, raloxifene probe substrate, data not shown
[4] = target: UGT1A1 (Homo sapiens, UniProt P22309); assay: UGT inhibition in suspension human hepatocytes; type: cell-based; conditions: UGT1A1, β‐Estradiol 3 μM, unbound
UGT1A1, sequence (P22309 26-533): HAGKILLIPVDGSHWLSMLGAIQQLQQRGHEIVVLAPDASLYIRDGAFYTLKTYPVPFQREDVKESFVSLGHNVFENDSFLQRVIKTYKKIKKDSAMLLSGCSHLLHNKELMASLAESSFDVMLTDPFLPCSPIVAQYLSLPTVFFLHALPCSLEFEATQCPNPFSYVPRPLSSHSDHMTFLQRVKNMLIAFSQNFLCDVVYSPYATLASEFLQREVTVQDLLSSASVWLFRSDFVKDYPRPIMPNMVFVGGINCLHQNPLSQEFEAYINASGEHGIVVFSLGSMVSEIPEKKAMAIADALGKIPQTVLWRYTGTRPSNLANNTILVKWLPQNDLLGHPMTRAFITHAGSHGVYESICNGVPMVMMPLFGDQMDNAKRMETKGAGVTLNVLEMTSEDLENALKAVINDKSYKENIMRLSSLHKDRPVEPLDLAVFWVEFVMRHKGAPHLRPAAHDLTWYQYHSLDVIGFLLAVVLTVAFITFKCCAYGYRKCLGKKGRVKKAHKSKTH

[5] = system: recombinant SULT1A3; assay: Recombinant SULT inhibition by ABT, SULT1A3; type: biochemical; conditions: 1 mM ABT, raloxifene probe substrate, data not shown
[6] = system: recombinant SULT1C2; assay: Recombinant SULT inhibition by ABT, SULT1C2; type: biochemical; conditions: 1 mM ABT, raloxifene probe substrate, data not shown
[7] = target: UGT2B15 (Homo sapiens, UniProt P54855); assay: UGT inhibition in suspension human hepatocytes; type: cell-based; conditions: read-out: Ki,u HHEPs; UGT2B15, Oxazepam 10 μM, unbound
UGT2B15, sequence (P54855 24-530): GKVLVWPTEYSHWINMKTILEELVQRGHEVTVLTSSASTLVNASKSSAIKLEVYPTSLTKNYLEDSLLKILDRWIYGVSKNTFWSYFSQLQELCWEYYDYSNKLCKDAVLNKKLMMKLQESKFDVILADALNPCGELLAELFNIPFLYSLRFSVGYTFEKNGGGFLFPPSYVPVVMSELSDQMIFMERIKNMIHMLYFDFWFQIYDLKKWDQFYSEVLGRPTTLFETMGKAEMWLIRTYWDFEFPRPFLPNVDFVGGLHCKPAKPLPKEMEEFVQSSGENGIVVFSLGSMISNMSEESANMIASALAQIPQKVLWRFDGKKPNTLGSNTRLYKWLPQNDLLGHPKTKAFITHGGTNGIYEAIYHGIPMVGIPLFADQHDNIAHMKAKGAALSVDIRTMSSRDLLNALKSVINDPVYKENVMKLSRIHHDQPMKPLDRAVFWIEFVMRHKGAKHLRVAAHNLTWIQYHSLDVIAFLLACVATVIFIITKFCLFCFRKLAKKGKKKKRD

[8] = target: UGT1A4 (Homo sapiens, UniProt P22310); assay: UGT inhibition in suspension human hepatocytes; type: cell-based; conditions: read-out: Ki,u HHEPs; UGT1A4, TFP 1 μM, unbound
UGT1A4, sequence (P22310 29-534): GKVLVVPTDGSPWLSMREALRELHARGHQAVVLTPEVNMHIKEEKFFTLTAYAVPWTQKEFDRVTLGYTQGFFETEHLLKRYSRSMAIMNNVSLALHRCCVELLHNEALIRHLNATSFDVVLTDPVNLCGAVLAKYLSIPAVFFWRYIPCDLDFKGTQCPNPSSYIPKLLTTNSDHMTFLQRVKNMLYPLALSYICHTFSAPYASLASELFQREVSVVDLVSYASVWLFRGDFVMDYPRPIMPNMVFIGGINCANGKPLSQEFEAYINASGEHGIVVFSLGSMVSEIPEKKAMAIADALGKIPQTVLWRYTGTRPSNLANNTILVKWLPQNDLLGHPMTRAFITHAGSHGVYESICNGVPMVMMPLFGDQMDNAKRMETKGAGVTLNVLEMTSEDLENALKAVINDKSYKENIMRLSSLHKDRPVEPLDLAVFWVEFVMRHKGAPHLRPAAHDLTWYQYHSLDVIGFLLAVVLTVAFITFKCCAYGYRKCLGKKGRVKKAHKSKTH

[9] = target: T1, SULT2A1 (Homo sapiens, UniProt Q06520); assay: Recombinant SULT inhibition by ABT, SULT2A1; type: biochemical; conditions: 1 mM ABT, raloxifene probe substrate, data not shown
T1 sequence (Q06520 1-285): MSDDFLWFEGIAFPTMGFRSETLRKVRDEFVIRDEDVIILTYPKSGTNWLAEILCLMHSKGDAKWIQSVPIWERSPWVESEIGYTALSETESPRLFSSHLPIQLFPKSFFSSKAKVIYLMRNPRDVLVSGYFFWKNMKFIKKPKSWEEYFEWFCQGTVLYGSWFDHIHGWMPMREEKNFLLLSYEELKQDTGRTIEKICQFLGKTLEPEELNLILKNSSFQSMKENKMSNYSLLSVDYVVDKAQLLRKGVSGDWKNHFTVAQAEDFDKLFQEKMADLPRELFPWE

[10] = system: recombinant SULT1B1; assay: Recombinant SULT inhibition by ABT, SULT1B1; type: biochemical; conditions: 1 mM ABT, raloxifene probe substrate, data not shown
[11] = system: recombinant SULT1A1; assay: Recombinant SULT inhibition by ABT, SULT1A1; type: biochemical; conditions: 1 mM ABT, raloxifene probe substrate, data not shown
[12] = target: UGT1A3 (Homo sapiens, UniProt P35503); assay: UGT inhibition in suspension human hepatocytes; type: cell-based; conditions: read-out: Ki,u HHEPs; UGT1A3, CDCA 2 μM, unbound
UGT1A3, sequence (P35503 29-534): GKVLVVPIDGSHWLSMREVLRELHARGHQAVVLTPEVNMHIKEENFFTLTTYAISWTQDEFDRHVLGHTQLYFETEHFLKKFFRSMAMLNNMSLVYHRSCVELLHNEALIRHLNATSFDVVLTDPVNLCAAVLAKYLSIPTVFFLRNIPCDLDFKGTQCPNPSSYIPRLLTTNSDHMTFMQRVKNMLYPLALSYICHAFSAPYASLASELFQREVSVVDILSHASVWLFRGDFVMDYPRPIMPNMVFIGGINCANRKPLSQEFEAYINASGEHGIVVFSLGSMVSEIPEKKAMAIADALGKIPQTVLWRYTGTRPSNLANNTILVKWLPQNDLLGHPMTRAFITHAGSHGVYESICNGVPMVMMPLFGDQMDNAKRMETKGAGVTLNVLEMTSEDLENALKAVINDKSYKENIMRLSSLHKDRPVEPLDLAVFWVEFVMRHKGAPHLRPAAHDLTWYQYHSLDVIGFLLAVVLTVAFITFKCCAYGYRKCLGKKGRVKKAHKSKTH

[13] = target: UGT2B7 (Homo sapiens, UniProt P16662); assay: UGT inhibition in suspension human hepatocytes; type: cell-based; conditions: read-out: Ki,u HHEPs; UGT2B7, Zidovudine 100 μM, unbound
UGT2B7, sequence (P16662 24-529): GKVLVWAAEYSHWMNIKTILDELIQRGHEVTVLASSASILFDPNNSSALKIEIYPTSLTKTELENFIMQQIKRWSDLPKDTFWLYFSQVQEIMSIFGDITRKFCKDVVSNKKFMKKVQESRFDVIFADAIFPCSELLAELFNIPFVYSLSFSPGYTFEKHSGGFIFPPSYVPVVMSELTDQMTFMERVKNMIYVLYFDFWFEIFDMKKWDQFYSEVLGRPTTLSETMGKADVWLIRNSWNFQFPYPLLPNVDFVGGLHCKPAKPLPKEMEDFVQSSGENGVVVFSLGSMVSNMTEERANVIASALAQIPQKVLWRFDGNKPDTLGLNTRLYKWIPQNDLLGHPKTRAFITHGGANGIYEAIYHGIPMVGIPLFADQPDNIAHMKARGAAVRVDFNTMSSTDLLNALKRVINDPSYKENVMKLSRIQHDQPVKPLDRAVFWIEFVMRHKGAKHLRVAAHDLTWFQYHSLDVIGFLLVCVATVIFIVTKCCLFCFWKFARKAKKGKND

[14] = system: recombinant SULT2B1; assay: Recombinant SULT inhibition by ABT, SULT2B1; type: biochemical; conditions: 1 mM ABT, raloxifene probe substrate, data not shown
[15] = target: UGT1A6 (Homo sapiens, UniProt P19224); assay: UGT inhibition in suspension human hepatocytes; type: cell-based; conditions: UGT1A6, Serotonin 1715 μM, unbound
UGT1A6, sequence (P19224 27-532): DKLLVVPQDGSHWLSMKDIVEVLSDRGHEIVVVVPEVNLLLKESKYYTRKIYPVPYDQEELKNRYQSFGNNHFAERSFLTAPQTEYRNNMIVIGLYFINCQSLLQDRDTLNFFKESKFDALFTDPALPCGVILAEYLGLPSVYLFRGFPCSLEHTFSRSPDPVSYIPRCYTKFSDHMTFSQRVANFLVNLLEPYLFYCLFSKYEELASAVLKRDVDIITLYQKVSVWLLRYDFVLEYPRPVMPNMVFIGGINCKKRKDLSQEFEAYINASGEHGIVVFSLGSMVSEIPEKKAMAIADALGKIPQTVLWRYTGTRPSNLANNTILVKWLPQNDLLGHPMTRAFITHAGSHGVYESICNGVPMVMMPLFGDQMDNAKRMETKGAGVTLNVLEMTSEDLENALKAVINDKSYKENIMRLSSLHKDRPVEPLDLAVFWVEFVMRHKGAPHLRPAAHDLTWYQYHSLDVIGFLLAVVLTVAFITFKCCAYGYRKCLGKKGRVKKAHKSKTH

[16] = ref https://endpts.com/arvinas‐reports‐delay‐for‐pfizer‐partnered‐protein‐degradation‐program/, cited from earlier work
[17] = target: T1, SULT2A1; assay: ARV-471 inhibition of SULT2A1 in Hμrel; type: cell-based; conditions: Hμrel IC50 (DHEAS formation, SULT2A1), Hμrel model
Method in brief: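 Hμrel co-culture of mixed-gender, five-donor pooled hepatocytes, acclimated 24 h at 37°C, 5% CO₂, exposed to varying test compound concentrations. […] DHEAS formation was measured and IC50 derived. Mean of three.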

[18] = system: CYP3A; assay: CYP3A activity in Hμrel with ARV-471; type: cell-based, human
[19] = target: T1, SULT2A1; assay: ARV-471 inhibition of recombinant SULT2A1; type: biochemical; conditions: rSULT2A1 IC50 (DHEAS formation)
Method in brief: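 Recombinant human SULT2A1 incubated with varying test compound concentrations. Read-out was formation of DHEAS, with IC50 derived from the concentration response. Mean of three.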

[20] = system: palbociclib metabolic pathways in co‐culture human hepatocyte models; type: in vitro ADME
[21] = system: palbociclib intrinsic clearance in Hμrel co‐culture hepatocytes; assay: Impact of ARV-471 on intrinsic clearance of palbociclib in Hμrel; type: in vitro ADME, human; conditions: at ~3 μM ARV‐471
[22] = system: palbociclib sulfation; assay: Formation of palbociclib sulfate in Hμrel with ARV-471; type: cell-based, human
[23] = system: CYP3A4 mRNA (marker of PXR); assay: mRNA induction in sandwich cultured hepatocytes; type: cell-based, human; conditions: RIS qualified donor HH1103, sandwich cultured hepatocytes, 48 h
[24] = Preliminary reaction phenotyping of palbociclib in hepatocytes; type: in vitro ADME; conditions: novel approach (manuscript under preparation)
[25] = system: CYP2B6 mRNA (marker of CAR); assay: mRNA induction in sandwich cultured hepatocytes; type: cell-based, human; conditions: RIS qualified donor HH1103, sandwich cultured hepatocytes, 48 h
[26] = Hμrel, 1'hydroxylation of midazolam

CYP3A4 induction Emax [23]: 2 fold
SMILES: CC(=O)N1CCN(c2ccc(OCC3COC(Cn4ccnc4)(c4ccc(Cl)cc4Cl)O3)cc2)CC1 (stereo not shown) [ketoconazole]

share of palbociclib clearance by glucuronidation [24]: 25%–30%
Clint at 5 μM compared with 0.045 μM ([20]; co-culture hepatocytes, suggesting saturation of metabolic clearance): reduced
SMILES: CC(=O)c1c(C)c2cnc(Nc3ccc(N4CCNCC4)cn3)nc2n(C2CCCC2)c1=O [palbociclib]

CYP2B6 induction (result in words) [25]: did not induce
SMILES: C=C[C@H]1C[N@@]2CC[C@H]1C[C@@H]2[C@@H](O)c1ccnc2ccc(OC)cc12 [quinidine]

The remaining lines, values behind:

SMILES: Nn1nnc2ccccc21 [ABT, Aminobenzotriazole]
inhibition of SULT1E1 [1]: No significant inhibition
Ki [2]: 4.58 mM
inhibition of SULT1C4 [3]: No significant inhibition
Ki,u HHEPs [4]: No inhibition
inhibition of SULT1A3 [5]: No significant inhibition
inhibition of SULT1C2 [6]: No significant inhibition
Ki [7]: > 20 mM
Ki [8]: 2.52 mM
inhibition of SULT2A1 [9]: No significant inhibition
inhibition of SULT1B1 [10]: No significant inhibition
inhibition of SULT1A1 [11]: No significant inhibition
Ki [12]: 6.03 mM
Ki [13]: 5.45 mM
inhibition of SULT2B1 [14]: No significant inhibition
Ki,u HHEPs [15]: No inhibition

SMILES: O=C1CC[C@H](N2Cc3cc(N4CCN(CC5CCN(c6ccc([C@@H]7c8ccc(O)cc8CC[C@@H]7c7ccccc7)cc6)CC5)CC4)ccc3C2=O)C(=O)N1 [ARV-471]
increase in palbociclib exposure (area under the curve) ([16]; co‐administration of palbociclib with ARV‐471, phase Ib): ~ 50% and 50%
adverse event with increased palbociclib exposure ([16]; palbociclib with ARV‐471, phase Ib): grade 3/4 neutropenia
IC50 [17]: > 0.035 mM
direct inhibition of CYP3A activity [18, 26]: no direct inhibition; also recorded: no direct or time‐dependent inhibition
time‐dependent inhibition of CYP3A [18, 26]: no direct or time‐dependent inhibition
Emax, increase in midazolam activity (CYP3A induction) ([18]; Hμrel, concentration and time‐dependent increase): 3.8 fold
EC50 ([18]; human, Hμrel co-culture hepatocytes, probe midazolam (1'-hydroxylation)): 0.00025 mM
IC50 [19]: > 0.035 mM
glucuronide metabolism of palbociclib ([20]; Hμrel and TruVivo, 5 μM palbociclib, 20 μM ARV‐471): completely inhibited
inhibition of metabolic clearance accounted for by glucuronide metabolism ([20]; based on MS ionization and summed metabolite area ratios, 20 μM ARV‐471): up to 50%
increase in palbociclib exposure recapitulated from Clint inhibition [21]: 50%
effect on palbociclib sulfation over the time course [22]: apparent activation
